For 24 compounds, IC50 and inhibition results are on record in ChEMBL document CHEMBL4808178 (J Med Chem, 2021).

For one experiment, the system named is PC-3. The experiment in a line: Cytotoxicity against human PC3 cells assessed as reduction in cell viability incubated for 72 hrs by MTT assay. Type of experiment: functional, cell-based. As to conditions: PC-3, 72 h. The gist of the method:
(§1)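 About 5 × 10³ cells/well, seeded overnight at 37 °C, 5% CO₂, in DMEM or RPMI-1640 with 10% FBS and antibiotics. DMSO-dissolved compounds diluted in medium, exposure 72 h.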

The test system of a further experiment is HT-29. The experiment can be described thus: Cytotoxicity against human HT-29 cells assessed as reduction in cell viability incubated for 72 hrs by MTT assay. As to conditions: HT-29, 72 h. Type of experiment: functional, cell-based.
For experiment [1], the system named is HCT-116. The experiment can be described thus: Cytotoxicity against human HCT-116 cells assessed as reduction in cell viability incubated for 72 hrs by MTT assay. As to conditions: HCT-116, 72 h. The experiment is classed as functional, cell-based. The gist of the method: as §1
The test system of a further experiment is MCF7. The experiment can be described thus: Cytotoxicity against human MCF7 cells assessed as reduction in cell viability incubated for 72 hrs by MTT assay. Type of experiment: functional, cell-based. As to conditions: MCF7, 72 h. In a few lines:
as §1

A further experiment relates to L02. The experiment in a line: Cytotoxicity against human L02 cells assessed as reduction in cell viability incubated for 72 hrs by MTT assay. The experiment is classed as cell-based. As to conditions: L02, 72 h. In a few lines: as §1
In the next experiment the test system is T-24. The experiment in a line: Cytotoxicity against human T24 cells assessed as reduction in cell viability incubated for 72 hrs by MTT assay. The experiment is classed as functional, cell-based. As to conditions: T-24, 72 h. The gist of the method:
as §1

Experiment [2] addresses Dual specificity protein kinase CLK2 (Homo sapiens, UniProt P49760). The experiment can be described thus: Inhibition of human CLK2 incubated for 2 hrs.
Experiment [3] relates to HCT-116. The experiment can be described thus: Inhibition of cell stemness in human HCT116 cells assessed as morphological alterations at 5 uM after 10 days by microscopic analysis. Type of experiment: functional, cell-based. As to conditions: time 10.0 day. In a few lines:
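Sorted ALDH⁺ HCT-116 cells, 800/well, in serum-free DMEM with B27 (1:50), EGF 20 ng/mL, β-FGF 10 ng/mL; co-incubated with compound (5 μM) or DMSO vehicle for 10 days; sphere number, diameter and morphology scored from microscopy images; mean ± SD, n = 3.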

In experiment [4] the test system is HCT-116. The experiment in a line: Inhibition of cell stemness in human HCT116 cells assessed as inhibition of CD44+/CD133+ expression at 20 uM after 24 hrs by flow cytometry analysis. The experiment is classed as functional. The gist of the method:
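ALDH⁺ HCT-116 subpopulation sorted by flow cytometry; 2 × 10⁵ cells/well seeded overnight at 37 °C, 5% CO₂; treated 20 μM for 24 h (vehicle DMSO); stained with PE anti-CD133 and FITC anti-CD44 30 min; CD44⁺/CD133⁺ read by flow cytometry.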

Active and inactive are the calls of the source. The rule behind the calls is not given here.

Dual specificity protein kinase CLK2, sequence (P49760 whole entry): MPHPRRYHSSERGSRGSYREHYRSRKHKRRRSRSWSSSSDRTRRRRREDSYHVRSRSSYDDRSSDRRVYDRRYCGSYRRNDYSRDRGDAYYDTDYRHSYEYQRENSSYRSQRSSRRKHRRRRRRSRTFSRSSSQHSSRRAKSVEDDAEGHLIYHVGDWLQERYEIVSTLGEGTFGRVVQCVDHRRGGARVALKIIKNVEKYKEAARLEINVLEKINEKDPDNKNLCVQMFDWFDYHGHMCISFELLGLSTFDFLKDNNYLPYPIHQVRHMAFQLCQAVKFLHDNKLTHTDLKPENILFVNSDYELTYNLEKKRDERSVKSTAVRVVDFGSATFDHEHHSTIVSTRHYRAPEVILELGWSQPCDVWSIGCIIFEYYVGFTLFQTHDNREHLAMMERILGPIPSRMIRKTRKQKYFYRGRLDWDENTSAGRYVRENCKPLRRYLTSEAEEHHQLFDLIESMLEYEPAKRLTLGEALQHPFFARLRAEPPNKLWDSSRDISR

Regarding `NCCCNC(=O)c1ccc2c(c1)nc(Nc1cccc(Cl)c1)c1ccncc12`, the IC50 in the experiment on PC-3 was 14.1 µM; in the experiment with HT-29, 9.87 µM; with HCT-116 [1], 15.9 µM; in the experiment with MCF7 it was 19.7 µM; in the experiment with L02, 85 µM; in the experiment on T-24, 37.3 µM.
`O=C(NCCN1CCCCC1)c1ccc2c(c1)nc(Nc1cccc(Cl)c1)c1ccncc12`: the concentration for half-maximal inhibition (IC50) in the experiment with PC-3 amounted to 6.08 µM; with HT-29 it was 13.8 µM; in the experiment with HCT-116 [1], 8.6 µM; with MCF7 it was 3.74 µM; with L02 it was 14.3 µM; with T-24, 3.24 µM.
`O=C(NCCBr)c1ccc2c(c1)nc(Nc1cccc(Cl)c1)c1ccncc12`: the IC50 with PC-3 is 8.76 µM; in the experiment with HT-29, 8.01 µM; in experiment [2], 0.0247 µM; with HCT-116 [1], 28.1 µM; in the experiment with MCF7 it was 14.9 µM; in the experiment on L02 it was 66.7 µM. In addition, the IC50 in the experiment with T-24 is 8.95 µM.
`O=C(OCC(F)F)c1ccc2c(c1)nc(Nc1cccc(Cl)c1)c1ccncc12`: the IC50 in the experiment on PC-3 was found to be 22.1 µM; with HT-29, 8.09 µM; in experiment [2] it was 0.00154 µM; with HCT-116 [1] it was 7.52 µM; with MCF7, 9.85 µM; in the experiment on L02 it was 83.9 µM. The IC50 in the experiment on T-24 came to 22.7 µM.
For the compound `O=C(OCCC(Cl)Cl)c1ccc2c(c1)nc(Nc1cccc(Cl)c1)c1ccncc12`, the IC50 with PC-3 worked out at 13.5 µM; in the experiment on HT-29 it was 18.4 µM; with HCT-116 [1], 20.8 µM; with MCF7 it was 14.2 µM; in the experiment on L02 it was 22 µM; in the experiment with T-24, 20.6 µM.
In the case of `COC(=O)CCCNC(=O)c1ccc2c(c1)nc(Nc1cccc(Cl)c1)c1ccncc12`, the IC50 in the experiment with PC-3 was 4.89 µM; in the experiment on HT-29, 20.6 µM; in the experiment with HCT-116 [1] it was 5.91 µM; in the experiment with MCF7, 19.8 µM; with L02 it was 89.1 µM; in the experiment with T-24, 12.9 µM.
Take `O=C(NCCN1CCOCC1)c1ccc2c(c1)nc(Nc1cccc(Cl)c1)c1ccncc12`: the IC50 in the experiment on PC-3 is 3.28 µM; in the experiment on HT-29, 13.4 µM; in [2], 0.0219 µM; with HCT-116 [1], 7.98 µM; in the experiment with MCF7, 11 µM; in the experiment on L02, 37.8 µM. The IC50 in the experiment on T-24 amounted to 8.73 µM.
Regarding `O=C(OCCOCCOCCO)c1ccc2c(c1)nc(Nc1cccc(Cl)c1)c1ccncc12`, the IC50 in the experiment on PC-3 was 19.2 µM; in the experiment on HT-29 it was 12.6 µM; in the experiment on HCT-116 [1] it was 9.71 µM; in the experiment with MCF7 it was 13.6 µM; with L02, 30.7 µM; with T-24, 14.1 µM.
`O=C(NCCN1CCCC1)c1ccc2c(c1)nc(Nc1cccc(Cl)c1)c1ccncc12`: the IC50 in the experiment with PC-3 stood at 10.1 µM; with HT-29, 7.94 µM; with HCT-116 [1], 8.79 µM; with MCF7, 8.6 µM; with L02 it was 16 µM; in the experiment on T-24, 3.23 µM.
Consider `O=C(OCCO)c1ccc2c(c1)nc(Nc1cccc(Cl)c1)c1ccncc12`, for which the IC50 in the experiment on PC-3 worked out at 9.15 µM; with HT-29, 10.9 µM; in experiment [2], 0.00238 µM; in the experiment on HCT-116 [1], 10.9 µM; in the experiment with MCF7, 15.2 µM; in the experiment on L02, 45.1 µM. In the experiment on T-24, the IC50 is 16.6 µM.
Take `O=C(O)CCCNC(=O)c1ccc2c(c1)nc(Nc1cccc(Cl)c1)c1ccncc12`: the IC50 in the experiment with PC-3 turned out to be 4.2 µM; in the experiment on HT-29, 14.5 µM; with HCT-116 [1] it was 24.8 µM; in the experiment on MCF7, 19.6 µM; in the experiment with L02, 32.2 µM; in the experiment on T-24, 21.1 µM.
As to `O=C(NO)c1ccc2c(c1)nc(Nc1cccc(Cl)c1)c1ccncc12`, the IC50 with PC-3 stood at 15.1 µM; in the experiment on HT-29 it was 9.98 µM; with HCT-116 [1] it was 8.62 µM; in the experiment with MCF7, 7.66 µM; in the experiment on L02 it was 21.4 µM; in the experiment on T-24, 3.89 µM.
As to `CS(=O)(=O)NC(=O)c1ccc2c(c1)nc(Nc1cccc(Cl)c1)c1ccncc12`, the IC50 came out at 4.16 µM in the experiment on PC-3; 17.8 µM in the experiment with HT-29; 13.2 µM in the experiment on HCT-116 [1]; 12.2 µM in the experiment with MCF7; 28.4 µM in the experiment with L02; 23.5 µM with T-24.
Consider `O=C(NCC(F)F)c1ccc2c(c1)nc(Nc1cccc(Cl)c1)c1ccncc12`, for which the IC50 with PC-3 turned out to be 6.12 µM; in the experiment with HCT-116 [1], 16.5 µM; in the experiment on MCF7 it was 10.4 µM; in the experiment on L02, 18.4 µM; in the experiment with T-24, 18.1 µM.
Regarding `C#CCNC(=O)c1ccc2c(c1)nc(Nc1cccc(Cl)c1)c1ccncc12`, the IC50 with PC-3 came to 7.6 µM; in the experiment with HT-29, 16.4 µM; with HCT-116 [1] it was 21.2 µM; with MCF7, 13.9 µM; in the experiment with L02, 28.4 µM; in the experiment on T-24 it was 18.5 µM.
On to `CN(C)CCNC(=O)c1ccc2c(c1)nc(Nc1cccc(Cl)c1)c1ccncc12`, for which the IC50 was determined as 11.1 µM with PC-3; 5.08 µM in the experiment on HT-29; 12.8 µM in the experiment with HCT-116 [1]; 6.01 µM in the experiment with MCF7; 17.3 µM in the experiment on L02; 5.93 µM in the experiment on T-24.
For `O=C(OCCF)c1ccc2c(c1)nc(Nc1cccc(Cl)c1)c1ccncc12`, the concentration for half-maximal inhibition (IC50) in the experiment with PC-3 worked out at 6.4 µM; with HT-29, 7.8 µM; in [2] it was 0.00106 µM; in the experiment on HCT-116 [1], 4.28 µM; in the experiment on MCF7, 5.98 µM; in the experiment with L02, 57.8 µM. In addition, in the experiment on T-24, the IC50 was 5.91 µM.
On to `COC(=O)CCNC(=O)c1ccc2c(c1)nc(Nc1cccc(Cl)c1)c1ccncc12`, for which the IC50 in the experiment on PC-3 was 9.94 µM; in the experiment with HT-29 it was 3.52 µM; in experiment [2], 0.0097 µM; in the experiment with HCT-116 [1], 8.13 µM; in the experiment with MCF7, 4.51 µM; in the experiment with L02, more than 200 µM. The IC50 in the experiment on T-24 came out at 10.7 µM.
Take `O=C(OCCc1ccccn1)c1ccc2c(c1)nc(Nc1cccc(Cl)c1)c1ccncc12`: the IC50 with PC-3 stood at 11 µM; in the experiment on HT-29, 9.52 µM; in the experiment on HCT-116 [1], 6.91 µM; with MCF7, 10.1 µM; in the experiment on L02, 24.9 µM; in the experiment on T-24, 22.5 µM.
On to `O=C(NCCCO)c1ccc2c(c1)nc(Nc1cccc(Cl)c1)c1ccncc12`, for which the IC50 in the experiment with PC-3 stood at 8.94 µM; in the experiment on HT-29 it was 11.8 µM; in the experiment on HCT-116 [1], 13.7 µM; in the experiment with MCF7, 7.71 µM; in the experiment with L02, 74.2 µM; in the experiment with T-24, 18.8 µM.
As for `O=C(O)CCNC(=O)c1ccc2c(c1)nc(Nc1cccc(Cl)c1)c1ccncc12`, the IC50 in the experiment with PC-3 was determined as 16.2 µM; in the experiment with HT-29, 19.9 µM; with HCT-116 [1], 4.6 µM; with MCF7, 24.6 µM; with L02, 72.8 µM; in the experiment on T-24, 24.4 µM.
Regarding `O=C(OCCI)c1ccc2c(c1)nc(Nc1cccc(Cl)c1)c1ccncc12`, the IC50 worked out at 10 µM with PC-3; 17.1 µM in the experiment on HT-29; 0.00169 µM in [2]; 17.7 µM in the experiment with HCT-116 [1]; 10.7 µM with MCF7; 43.5 µM in the experiment on L02. Besides, the IC50 in the experiment on T-24 came out at 17.5 µM.
For `CC(=O)c1cc2c(o1)C(=O)c1ccccc1C2=O` [NAPABUCASIN], the inhibition entry in the experiment with HCT-116 [3] was “Active”. Also, the inhibition at 20 µM in the experiment on HCT-116 [4] is 89%.
Consider `NCCNC(=O)c1ccc2c(c1)nc(Nc1cccc(Cl)c1)c1ccncc12`, for which the IC50 worked out at 5.48 µM with PC-3; 11.4 µM with HT-29; 0.0196 µM in experiment [2]; 7.26 µM with HCT-116 [1]; 4.88 µM with MCF7; 111 µM in the experiment with L02. Also, in the experiment with T-24, the IC50 came out at 14.4 µM.
